Test results as given in ChEMBL document CHEMBL5338796, “Discovery of a Selective and Orally Bioavailable FGFR2 Degrader for Treating Gastric Cancer” (J Med Chem, 2023).
Active and inactive are the calls of the source. The rule behind the calls is not given here.

What was measured:
[1] = Volume of distribution at steady state in mice at 3 mg/kg, iv measured at 0.083 to 24 hrs by LC-MS/MS analysis; details: mouse, in vivo, read-out: Vdss
[2] = biological target: T1, Protein cereblon/Fibroblast growth factor receptor 2 (Homo sapiens, UniProt P21802+Q96SW2); test: PROTAC activity at CRBN/FGFR2 in human KATO III stomach cancer cell line assessed as FGFR2 degradation by measuring FGFR2 expression level at 100 nM measured after 12 hrs by Western blotting analysis relative to control; format: cell-based
In short: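 Time course in KATO III cells: FGFR2/β-actin by Western blot at successive treatment times, normalized to DMSO control.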

MV4-11 = test: Antiproliferative activity against human MV4-11 cells assessed as reduction in cell viability measured for 72 hrs by celltiter-glo reagent based assay; format: functional; details: MV4-11, 72 h
In short: (§1)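 Cancer lines KATO III, SNU16, NCI-H716, NCI-H1975, MV-4-11 and HEK293T treated 72 h; antiproliferative IC50 given as mean ± s.d. from three independent biological experiments.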

[3] = Toxicity in ICR mouse assessed as morphological changes in lung at 20 mg/kg, po measured for 30 days by hematoxyin-eosin staining based analysis; format: organism-based; details: in vivo, 720 h, time 30 day
In short: (§2)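 ICR mice (n = 6) were dosed orally at 20 mg/kg/day for 30 days, alongside vehicle-treated controls. Mortality and clinical signs were checked daily. At the end, body and organ weights were recorded. Heart, liver, spleen, lung and kidney were examined by hematoxylin and eosin staining.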

[4] = Tmax in mouse at 20 mg/kg, po measured at 0.25 to 24 hrs by LC-MS/MS analysis; details: in vivo
[5] = Toxicity in BALB/c mouse xenografted with human SNU-16 cells assessed as tolerability at 20 mg/kg, po administered for 15 days and measured on day 2; format: organism-based; details: in vivo, 48 h, time 2 day
In short: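 Female BALB/c nude mice, 5 weeks old (20–22 g), carried subcutaneous SNU-16 xenografts in the right flank. Dosing began at mean tumor volume 50–100 mm3, after randomization by body weight, n = 5. Mice received 20 mg/kg/day by gavage in 0.5% CMC-Na, QD for 15 d, with vehicle controls. Body weight was measured every 2 days.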

[6] = Tmax in Sprague-Dawley rat at 3 mg/kg, iv measured at 0.083 to 24 hrs by LC-MS/MS analysis; format: ADME, organism-based; details: in vivo, time 0.083-24 hrs
In short: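 Male Sprague Dawley rats received a single dose of 3 mg/kg i.v. or 20 mg/kg p.o. Vehicle was 10% Solutol, 85% (10% HP-β-CD in saline) and 5% DMSO, adjusted to pH 9–10. Plasma was assayed by LC–MS/MS.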

[7] = biological target: T1, Protein cereblon/Fibroblast growth factor receptor 2; test: PROTAC activity at CRBN/FGFR2 in human KATO III stomach cancer cell line assessed as FGFR2 degradation by measuring FGFR2 expression level at 100 to 500 nM measured for 6 hrs by Western blotting analysis; format: cell-based; details: dose 100-500 nM
In short: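 KATO III cells treated 6 h across 0.5–10,000 nM (DMSO stock, final DMSO below 0.5%); FGFR2 immunoblotted, quantified as FGFR2/β-actin ratio normalized to DMSO-treated cells, three independent biological experiments; DC50 and Dmax derived from the curve.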

[8] = biological target: Fibroblast growth factor receptor (Homo sapiens) (UniProt P22607+P11362+P22455+P21802); test: Induction of FGFR degradation in human KATO III stomach cancer cell line assessed as reduction in FGFR phosphorylation at A-loop Tyr656/657 residue at 25 nM measured for 6 hrs; format: cell-based
In short: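 KATO III cells treated 6 h at the indicated concentrations with degrader or BGJ398; FGFR A-loop Tyr656/657 autophosphorylation monitored by immunoblot.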

[9] = biological target: Tyrosine-protein kinase ABL1 (Homo sapiens) (UniProt P00519); test: Inhibition of human ABL1 at 1000 nM by KINOMEscan analysis relative to control
SNU-16 [10] = test: Antitumor activity against human SNU-16 cells xenografted in BALB/c nude mouse assessed as reduction in FGFR phosphorylation in tumor at 20 mg/kg, po measured at 4 hrs; format: functional, organism-based
In short: (§3)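 Female BALB/c nude mice, 5 weeks old (20–22 g), s.c. right-flank SNU-16 implants, randomized by body weight into groups (n = 5) once tumours reached 50–100 mm3. Dosing 20 mg/kg/day intragastric in 0.5% CMC-Na for 15 d; vehicle controls. Tumour width and length measured every 2 days; tumours harvested 4 h after last dose and lysates immunoblotted for pFGFR, FGFR2, pPLCγ, pErk.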

[11] = biological target: Fibroblast growth factor receptor 2 (Homo sapiens) (UniProt P21802); test: Inhibition of partial length human FGFR2 at 1000 nM by KINOMEscan analysis relative to control
In short: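 97-kinase scanEDGE panel screened at 1000 nM; results reported as % Ctrl, lower values meaning stronger inhibition.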

[12] = Toxicity in ICR mouse assessed as change in heart weight at 20 mg/kg, po measured for 30 days; format: organism-based; details: in vivo, 720 h, time 30 day
In short: as §2

[13] = Half life in Sprague-Dawley rat at 20 mg/kg, po measured at 0.25 to 24 hrs by LC-MS/MS analysis; format: ADME, organism-based; details: in vivo, time 0.25-24 hrs
In short: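 Male Sprague Dawley rats, single dose i.v. 3 mg/kg or p.o. 20 mg/kg in 10% Solutol, 85% (10% HP-β-CD in saline), 5% DMSO, pH adjusted to 9–10.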

[14] = biological target: Fibroblast growth factor receptor 4 (Homo sapiens) (UniProt P22455); test: Induction of FGFR4 degradation in human Huh-7 cells at 100 nM measured for 6 hrs Western blot analysis; format: cell-based
In short: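 NCI-H1581 (FGFR1), MCF7 (FGFR3) and Huh7 (FGFR4) cells, which endogenously express the isoforms, treated with 100 nM for 6 h; isoform levels by Western blot against β-actin, three biologically independent experiments.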

SNU-16 [15] = test: Antiproliferative activity against human SNU-16 cells assessed as reduction in cell viability measured for 72 hrs by celltiter-glo reagent based assay; format: functional; details: SNU-16, 72 h
In short: as §1

SNU-16 [16] = test: Antitumor activity against human SNU-16 cells xenografted in BALB/c nude mouse assessed as tumor growth inhibition at 20 mg/kg, po administered for 15 days and measured on day 2; format: functional; details: SNU-16, 48 h, time 2 day, read-out: TGI
In short: as §3

[17] = Hepatotoxicity in ICR mouse assessed as effect on ALT level at 20 mg/kg, po measured for 30 days; format: toxicity, organism-based; details: in vivo, 720 h, time 30 day
In short: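 ICR mice given 20 mg/kg/day orally for 30 days (n = 6), vehicle controls; mortality and clinical signs checked daily, then AST/ALT and creatinine, organ weights, haematology and H&E of heart, liver, spleen, lung, kidney.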

[18] = Toxicity in ICR mouse assessed as change in spleen weight at 20 mg/kg, po measured for 30 days; format: organism-based; details: in vivo, 720 h, time 30 day
In short: as §2

T1 sequence (P21802 22-821 limits assumed): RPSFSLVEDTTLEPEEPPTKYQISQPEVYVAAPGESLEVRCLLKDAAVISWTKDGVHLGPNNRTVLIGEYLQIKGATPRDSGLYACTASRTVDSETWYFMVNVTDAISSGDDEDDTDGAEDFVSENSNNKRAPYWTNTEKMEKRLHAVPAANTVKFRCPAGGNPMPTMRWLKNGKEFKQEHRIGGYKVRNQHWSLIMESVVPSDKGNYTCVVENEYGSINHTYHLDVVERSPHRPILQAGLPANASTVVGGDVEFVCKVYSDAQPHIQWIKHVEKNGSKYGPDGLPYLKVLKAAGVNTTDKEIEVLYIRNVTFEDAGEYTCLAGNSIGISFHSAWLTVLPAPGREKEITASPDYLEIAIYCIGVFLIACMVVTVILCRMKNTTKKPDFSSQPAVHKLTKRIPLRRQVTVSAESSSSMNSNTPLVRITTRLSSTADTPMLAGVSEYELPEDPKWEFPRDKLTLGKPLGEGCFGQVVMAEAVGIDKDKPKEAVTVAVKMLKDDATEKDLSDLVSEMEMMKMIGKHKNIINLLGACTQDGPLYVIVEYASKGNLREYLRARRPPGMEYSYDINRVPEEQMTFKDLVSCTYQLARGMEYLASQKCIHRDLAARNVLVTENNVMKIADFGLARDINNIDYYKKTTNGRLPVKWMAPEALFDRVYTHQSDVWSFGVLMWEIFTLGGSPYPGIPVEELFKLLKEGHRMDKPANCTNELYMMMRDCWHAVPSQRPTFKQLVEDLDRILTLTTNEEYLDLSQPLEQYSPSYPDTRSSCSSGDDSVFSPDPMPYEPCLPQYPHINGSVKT
T1 sequence (Q96SW2 whole entry partner): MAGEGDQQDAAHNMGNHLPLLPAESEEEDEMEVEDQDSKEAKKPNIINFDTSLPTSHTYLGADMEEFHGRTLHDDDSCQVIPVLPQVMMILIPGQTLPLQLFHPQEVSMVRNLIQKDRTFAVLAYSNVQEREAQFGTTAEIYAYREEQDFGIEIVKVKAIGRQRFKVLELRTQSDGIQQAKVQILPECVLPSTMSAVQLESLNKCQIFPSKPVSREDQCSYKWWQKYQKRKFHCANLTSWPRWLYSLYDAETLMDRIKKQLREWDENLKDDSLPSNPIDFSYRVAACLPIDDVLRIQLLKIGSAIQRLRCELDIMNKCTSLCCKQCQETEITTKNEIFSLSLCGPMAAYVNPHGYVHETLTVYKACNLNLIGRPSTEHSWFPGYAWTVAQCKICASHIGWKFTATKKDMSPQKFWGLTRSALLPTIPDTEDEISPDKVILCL
Sequence of Fibroblast growth factor receptor (Homo sapiens) (P11362 whole entry, looked up): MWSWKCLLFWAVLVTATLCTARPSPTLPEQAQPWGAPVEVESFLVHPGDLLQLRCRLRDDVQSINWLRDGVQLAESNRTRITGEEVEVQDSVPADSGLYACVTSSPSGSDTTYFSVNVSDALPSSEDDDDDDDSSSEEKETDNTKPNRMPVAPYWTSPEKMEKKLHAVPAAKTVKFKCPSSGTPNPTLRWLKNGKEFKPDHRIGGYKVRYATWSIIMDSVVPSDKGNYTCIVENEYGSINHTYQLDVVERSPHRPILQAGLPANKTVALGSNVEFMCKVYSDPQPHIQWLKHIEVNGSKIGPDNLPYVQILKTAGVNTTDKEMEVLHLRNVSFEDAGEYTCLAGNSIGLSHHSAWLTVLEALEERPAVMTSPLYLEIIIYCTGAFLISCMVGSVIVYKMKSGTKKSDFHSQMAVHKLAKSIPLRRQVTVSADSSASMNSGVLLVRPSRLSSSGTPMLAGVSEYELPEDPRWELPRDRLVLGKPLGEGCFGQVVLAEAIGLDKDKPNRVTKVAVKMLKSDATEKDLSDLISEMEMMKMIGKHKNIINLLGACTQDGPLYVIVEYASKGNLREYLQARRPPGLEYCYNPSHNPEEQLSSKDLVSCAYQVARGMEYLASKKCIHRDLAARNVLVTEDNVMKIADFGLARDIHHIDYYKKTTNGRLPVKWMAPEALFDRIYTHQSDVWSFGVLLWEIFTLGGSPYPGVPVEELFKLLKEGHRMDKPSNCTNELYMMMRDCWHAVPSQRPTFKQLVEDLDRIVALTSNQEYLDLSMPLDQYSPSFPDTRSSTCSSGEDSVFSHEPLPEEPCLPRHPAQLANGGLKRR
Sequence of Fibroblast growth factor receptor (Homo sapiens) (P21802 whole entry, looked up): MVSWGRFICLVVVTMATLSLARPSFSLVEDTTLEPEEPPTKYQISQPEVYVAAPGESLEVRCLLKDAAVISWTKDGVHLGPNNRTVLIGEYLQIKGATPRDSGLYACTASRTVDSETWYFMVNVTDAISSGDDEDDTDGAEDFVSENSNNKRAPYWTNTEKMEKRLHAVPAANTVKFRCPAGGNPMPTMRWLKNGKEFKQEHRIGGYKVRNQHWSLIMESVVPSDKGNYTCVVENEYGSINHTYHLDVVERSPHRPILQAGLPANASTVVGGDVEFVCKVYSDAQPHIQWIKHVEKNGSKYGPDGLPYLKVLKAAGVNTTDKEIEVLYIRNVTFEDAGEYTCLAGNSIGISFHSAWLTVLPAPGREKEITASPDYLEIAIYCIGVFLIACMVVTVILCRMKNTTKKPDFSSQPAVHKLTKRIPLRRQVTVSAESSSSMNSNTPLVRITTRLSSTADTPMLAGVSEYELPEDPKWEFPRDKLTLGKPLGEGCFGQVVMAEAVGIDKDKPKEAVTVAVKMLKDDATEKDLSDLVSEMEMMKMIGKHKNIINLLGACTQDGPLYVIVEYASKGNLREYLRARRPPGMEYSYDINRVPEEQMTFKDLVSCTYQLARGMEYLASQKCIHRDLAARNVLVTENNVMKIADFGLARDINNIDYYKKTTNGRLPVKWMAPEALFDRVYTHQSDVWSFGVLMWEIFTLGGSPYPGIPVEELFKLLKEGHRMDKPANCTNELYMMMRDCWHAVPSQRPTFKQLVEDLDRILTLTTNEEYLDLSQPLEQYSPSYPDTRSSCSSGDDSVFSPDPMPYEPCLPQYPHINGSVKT
Sequence of Fibroblast growth factor receptor (Homo sapiens) (P22455 whole entry, looked up): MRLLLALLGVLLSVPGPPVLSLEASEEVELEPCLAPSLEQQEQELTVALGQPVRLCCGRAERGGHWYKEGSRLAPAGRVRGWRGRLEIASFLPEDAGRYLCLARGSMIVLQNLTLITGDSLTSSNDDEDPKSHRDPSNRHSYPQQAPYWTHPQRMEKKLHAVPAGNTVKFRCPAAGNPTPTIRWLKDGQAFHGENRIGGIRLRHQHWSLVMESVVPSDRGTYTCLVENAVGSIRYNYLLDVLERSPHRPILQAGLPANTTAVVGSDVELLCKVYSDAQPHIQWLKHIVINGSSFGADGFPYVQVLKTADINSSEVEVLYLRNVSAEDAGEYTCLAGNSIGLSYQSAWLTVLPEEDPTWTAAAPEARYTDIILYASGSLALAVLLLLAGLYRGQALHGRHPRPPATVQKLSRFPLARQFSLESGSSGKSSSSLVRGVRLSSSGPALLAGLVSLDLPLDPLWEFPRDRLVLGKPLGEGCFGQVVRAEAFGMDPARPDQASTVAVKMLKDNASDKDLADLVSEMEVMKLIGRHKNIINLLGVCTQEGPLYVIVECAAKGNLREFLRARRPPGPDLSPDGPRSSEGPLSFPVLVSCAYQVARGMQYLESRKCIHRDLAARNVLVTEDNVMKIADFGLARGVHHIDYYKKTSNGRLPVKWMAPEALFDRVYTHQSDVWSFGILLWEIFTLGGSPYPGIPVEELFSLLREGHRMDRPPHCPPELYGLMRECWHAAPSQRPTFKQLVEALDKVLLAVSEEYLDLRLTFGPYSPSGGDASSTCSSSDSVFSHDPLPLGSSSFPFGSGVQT
Sequence of Fibroblast growth factor receptor (Homo sapiens) (P22607 whole entry, looked up): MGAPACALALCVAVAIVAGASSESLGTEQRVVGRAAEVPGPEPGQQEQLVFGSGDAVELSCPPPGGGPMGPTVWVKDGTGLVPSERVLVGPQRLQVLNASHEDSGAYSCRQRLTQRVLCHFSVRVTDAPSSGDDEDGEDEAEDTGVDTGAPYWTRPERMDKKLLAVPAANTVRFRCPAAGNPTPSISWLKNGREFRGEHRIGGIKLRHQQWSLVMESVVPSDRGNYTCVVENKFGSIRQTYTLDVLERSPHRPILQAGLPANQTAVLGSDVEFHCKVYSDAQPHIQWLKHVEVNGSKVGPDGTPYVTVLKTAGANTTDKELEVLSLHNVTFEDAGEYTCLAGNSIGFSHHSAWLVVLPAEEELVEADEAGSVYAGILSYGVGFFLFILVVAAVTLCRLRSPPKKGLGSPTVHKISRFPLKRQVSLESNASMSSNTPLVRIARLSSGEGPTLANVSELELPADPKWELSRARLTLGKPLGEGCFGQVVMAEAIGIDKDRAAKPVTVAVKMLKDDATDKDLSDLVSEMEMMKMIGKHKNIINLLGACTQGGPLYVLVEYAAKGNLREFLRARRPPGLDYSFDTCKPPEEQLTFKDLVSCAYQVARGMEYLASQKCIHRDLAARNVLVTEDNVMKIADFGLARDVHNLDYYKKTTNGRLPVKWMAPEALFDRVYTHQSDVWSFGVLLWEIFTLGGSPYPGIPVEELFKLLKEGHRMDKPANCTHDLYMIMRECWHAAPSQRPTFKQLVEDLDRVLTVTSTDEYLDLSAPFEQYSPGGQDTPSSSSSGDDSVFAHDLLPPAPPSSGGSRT
Sequence of Fibroblast growth factor receptor 2 (Homo sapiens) (P21802 22-821 limits assumed): as the sequence (P21802 22-821 limits assumed) above

COc1cc(OC)c(Cl)c(NC(=O)N(C)c2cc(Nc3ccc(N4CCN(C(=O)C5CCN(c6ccc7c(c6)C(=O)N(C6CCC(=O)NC6=O)C7=O)CC5)CC4)cc3)ncn2)c1Cl (centres undefined)
Vd [1]: 6.23 L/kg | Activity [2]: 90% | IC50 (MV4-11): > 10000 nM | Activity [3]: Non-Toxic | Tmax [4]: 2.67 h | Activity [5]: Non-Toxic | Tmax [6]: 4.98 min | Activity [7]: 70% | Activity [8]: Active | inhibition [9]: 47% | Activity (SNU-16 [10]): Active | inhibition [11]: 87% | Activity [12]: Non-Toxic | half-life [13]: 1.47 h | Activity [14]: inactive | IC50 (SNU-16 [15]): 3.7 nM | inhibition in vivo at 20 mg/kg (SNU-16 [16]): 63.1% | Activity [17]: Non-Toxic | Activity [18]: Non-Toxic
